Data: ChEMBL document CHEMBL3763019, “Discovery of benzenesulfonamide derivatives as potent PI3K/mTOR dual inhibitors with in vivo efficacies against hepatocellular carcinoma” (Bioorg Med Chem, 2016)

Tests used:
[1] = Antitumor activity against human Bel7404 cells xenografted in BALB/c nude mouse assessed as reduction in tumor volume at 50 mg/kg, po qd for 14 consecutive days relative to control; assay type: functional, BEL-7404; set-up: scale not given: the % may be the effect or the level left
Method in brief: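 Male BALB/c nude mice carried implanted BEL-7404 tumours and were randomized once tumours reached 100–300 mm³ (about 12 days); there were 6 per treated group and 8 controls. Drug in 5% polysorbate 80/water was given orally once daily for 14 days from day 13. Tumour volume (1/2·a·b·b) and body weight were tracked, with sacrifice on day 29. The read-out was relative tumour volume versus vehicle, reported as mean SE.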

[2] = target: Serine/threonine-protein kinase mTOR (Homo sapiens, UniProt P42345); test: Inhibition of mTOR kinase (unknown origin) assessed as suppression of ULight-4E-BP1 substrate phosphorylation incubated for 1 hr by lance ultra assay
[3] = Half life in rat liver microsomes; assay type: ADME
[4] = tested on: A549; test: Cytotoxicity against human A549 cells after 72 hrs by MTT assay; assay type: functional, cell-based; details: A549, 72 h
Method in brief: (§1)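 Log-phase cells at 40,000–50,000 cells/mL in DMEM with 10% FBS and antibiotics were seeded and cultured overnight at 37 °C, 5% CO₂. Compounds were diluted in DMSO/PBS from 10^-4 to 10^-9 M and applied for 72 h. MTT (5 mg/mL stock) was then added for 4 h and absorbance read at 570 nm. IC50 came from nonlinear regression on triplicate wells, averaged.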

[5] = Cytotoxicity against human HCT116 cells after 72 hrs by MTT assay; assay type: functional, cell-based; details: HCT-116, 72 h; method in brief: as §1
[6] = tested on: MDA-MB-231; test: Cytotoxicity against human MDA-MB-231 cells after 72 hrs by MTT assay; assay type: functional, cell-based; details: MDA-MB-231, 72 h; method in brief: as §1
[7] = Cytotoxicity against human Bel7404 cells after 72 hrs by MTT assay; assay type: functional, cell-based; details: BEL-7404, 72 h; method in brief: as §1
[8] = target: Phosphatidylinositol 4,5-bisphosphate 3-kinase catalytic subunit alpha isoform (Homo sapiens, UniProt P42336); test: Inhibition of PI3K-alpha (unknown origin) using PIP2 as substrate incubated for 1 hr by Kinase-Glo luminescent kinase assay
Phosphatidylinositol 4,5-bisphosphate 3-kinase catalytic subunit alpha isoform, sequence (P42336 whole entry, canonical isoform): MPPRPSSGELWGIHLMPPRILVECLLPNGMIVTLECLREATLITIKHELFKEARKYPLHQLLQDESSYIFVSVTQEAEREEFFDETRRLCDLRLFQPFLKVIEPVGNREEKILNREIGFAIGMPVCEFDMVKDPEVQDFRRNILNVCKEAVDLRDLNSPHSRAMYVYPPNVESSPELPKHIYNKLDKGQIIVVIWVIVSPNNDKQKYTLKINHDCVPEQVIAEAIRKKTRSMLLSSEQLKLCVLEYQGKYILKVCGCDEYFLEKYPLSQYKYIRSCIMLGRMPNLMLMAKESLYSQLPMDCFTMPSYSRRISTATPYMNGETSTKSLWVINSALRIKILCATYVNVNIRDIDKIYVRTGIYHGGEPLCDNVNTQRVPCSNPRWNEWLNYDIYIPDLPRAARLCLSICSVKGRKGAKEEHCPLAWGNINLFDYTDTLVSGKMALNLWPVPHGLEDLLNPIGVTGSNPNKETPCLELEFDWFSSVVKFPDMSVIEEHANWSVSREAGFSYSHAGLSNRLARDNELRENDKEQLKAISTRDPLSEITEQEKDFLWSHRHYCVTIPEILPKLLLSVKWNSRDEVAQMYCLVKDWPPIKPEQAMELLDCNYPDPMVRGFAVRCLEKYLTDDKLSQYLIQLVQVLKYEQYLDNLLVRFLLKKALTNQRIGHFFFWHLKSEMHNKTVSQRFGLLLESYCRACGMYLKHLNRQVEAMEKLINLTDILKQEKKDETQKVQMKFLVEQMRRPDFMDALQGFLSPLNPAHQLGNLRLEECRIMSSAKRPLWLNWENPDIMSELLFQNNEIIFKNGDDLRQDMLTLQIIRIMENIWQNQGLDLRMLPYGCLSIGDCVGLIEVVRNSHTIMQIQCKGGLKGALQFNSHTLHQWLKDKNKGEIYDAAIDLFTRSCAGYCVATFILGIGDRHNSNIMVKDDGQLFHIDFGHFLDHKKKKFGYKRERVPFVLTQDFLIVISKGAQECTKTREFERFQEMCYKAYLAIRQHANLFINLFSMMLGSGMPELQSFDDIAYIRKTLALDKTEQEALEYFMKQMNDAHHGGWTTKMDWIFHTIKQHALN

[9] = target: Phosphatidylinositol 4,5-bisphosphate 3-kinase catalytic subunit delta isoform (Homo sapiens, UniProt O00329); test: Inhibition of PI3K-delta (unknown origin) using PIP2 as substrate incubated for 1 hr by Kinase-Glo luminescent kinase assay
[10] = target: T1, Phosphatidylinositol 4,5-bisphosphate 3-kinase catalytic subunit beta isoform (Homo sapiens, UniProt P42338); test: Inhibition of PI3K-beta (unknown origin) after 40 mins by ADP-Glo luminescent kinase assay
Method in brief: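 ADP-Glo reagent stopped the reaction (40 min), then detection reagent was added (60 min) and luminescence read. Percent inhibition was derived from RLU.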
Target sequence in this assay (P42338 whole entry, canonical isoform): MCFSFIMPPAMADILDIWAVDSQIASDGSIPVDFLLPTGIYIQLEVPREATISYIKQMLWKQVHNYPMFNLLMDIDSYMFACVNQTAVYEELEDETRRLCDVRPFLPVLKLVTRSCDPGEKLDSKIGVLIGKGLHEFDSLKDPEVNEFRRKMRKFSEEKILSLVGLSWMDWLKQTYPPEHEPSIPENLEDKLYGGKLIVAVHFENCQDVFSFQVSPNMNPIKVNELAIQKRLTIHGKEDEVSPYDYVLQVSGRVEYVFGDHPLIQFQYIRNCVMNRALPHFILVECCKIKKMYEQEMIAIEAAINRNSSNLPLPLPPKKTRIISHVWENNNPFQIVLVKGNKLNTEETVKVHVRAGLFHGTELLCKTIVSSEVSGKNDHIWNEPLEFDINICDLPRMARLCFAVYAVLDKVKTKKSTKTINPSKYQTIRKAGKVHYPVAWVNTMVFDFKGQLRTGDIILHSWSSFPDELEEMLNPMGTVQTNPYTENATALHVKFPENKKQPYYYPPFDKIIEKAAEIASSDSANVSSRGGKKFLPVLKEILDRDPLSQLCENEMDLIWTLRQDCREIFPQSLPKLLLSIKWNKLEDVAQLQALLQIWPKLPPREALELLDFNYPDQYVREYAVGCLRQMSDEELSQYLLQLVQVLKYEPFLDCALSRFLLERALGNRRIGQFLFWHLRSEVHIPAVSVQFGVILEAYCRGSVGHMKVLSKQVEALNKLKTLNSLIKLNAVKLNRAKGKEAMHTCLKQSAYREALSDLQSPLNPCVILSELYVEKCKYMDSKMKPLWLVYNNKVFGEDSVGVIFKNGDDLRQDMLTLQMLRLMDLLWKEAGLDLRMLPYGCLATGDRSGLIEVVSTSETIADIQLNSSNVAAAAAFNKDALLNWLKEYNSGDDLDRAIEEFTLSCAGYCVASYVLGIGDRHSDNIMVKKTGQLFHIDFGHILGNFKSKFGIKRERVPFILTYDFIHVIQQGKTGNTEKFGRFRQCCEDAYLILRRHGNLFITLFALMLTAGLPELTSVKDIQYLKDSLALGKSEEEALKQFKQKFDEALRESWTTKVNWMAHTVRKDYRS

[11] = target: T2, Phosphatidylinositol 4,5-bisphosphate 3-kinase catalytic subunit gamma isoform (Homo sapiens, UniProt P48736); test: Inhibition of PI3K-gamma (unknown origin) after 40 mins by ADP-Glo luminescent kinase assay
Method in brief: (§2)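 Final enzyme was PI3Kβ 4.8 nM and PI3Kγ 7.6 nM. ADP-Glo reagent stopped the reaction (40 min), then detection reagent was added (60 min) and luminescence read. Percent inhibition was derived from RLU.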
Target sequence in this assay (P48736 whole entry, canonical isoform): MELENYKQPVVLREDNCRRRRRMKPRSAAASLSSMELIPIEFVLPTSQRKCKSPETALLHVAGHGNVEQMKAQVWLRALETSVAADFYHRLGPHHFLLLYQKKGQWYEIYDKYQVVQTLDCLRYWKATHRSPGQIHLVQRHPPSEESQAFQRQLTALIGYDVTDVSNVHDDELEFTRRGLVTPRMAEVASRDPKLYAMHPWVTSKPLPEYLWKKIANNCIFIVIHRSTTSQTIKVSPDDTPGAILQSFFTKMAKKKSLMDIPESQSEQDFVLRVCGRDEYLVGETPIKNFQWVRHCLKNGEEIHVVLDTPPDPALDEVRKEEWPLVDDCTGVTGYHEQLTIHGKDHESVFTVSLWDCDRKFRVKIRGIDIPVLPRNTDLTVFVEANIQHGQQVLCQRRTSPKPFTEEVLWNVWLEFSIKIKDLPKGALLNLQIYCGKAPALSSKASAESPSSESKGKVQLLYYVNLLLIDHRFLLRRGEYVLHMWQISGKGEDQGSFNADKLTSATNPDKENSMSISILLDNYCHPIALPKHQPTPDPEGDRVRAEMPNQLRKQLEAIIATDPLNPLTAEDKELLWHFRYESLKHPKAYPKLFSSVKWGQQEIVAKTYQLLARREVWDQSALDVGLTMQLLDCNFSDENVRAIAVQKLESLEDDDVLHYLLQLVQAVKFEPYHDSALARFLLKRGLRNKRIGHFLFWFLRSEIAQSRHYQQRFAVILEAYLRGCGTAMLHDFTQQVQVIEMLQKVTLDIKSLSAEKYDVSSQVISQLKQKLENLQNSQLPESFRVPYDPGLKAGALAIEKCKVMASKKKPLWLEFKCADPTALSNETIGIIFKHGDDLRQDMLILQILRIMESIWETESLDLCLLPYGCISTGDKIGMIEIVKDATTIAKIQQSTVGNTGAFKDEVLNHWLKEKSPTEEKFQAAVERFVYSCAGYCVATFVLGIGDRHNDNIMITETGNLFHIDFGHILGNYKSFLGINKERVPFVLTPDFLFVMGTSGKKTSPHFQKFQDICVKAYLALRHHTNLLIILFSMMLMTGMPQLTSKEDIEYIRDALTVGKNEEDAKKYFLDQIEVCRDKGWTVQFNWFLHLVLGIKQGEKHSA

[12] = target: T3, Phosphatidylinositol 4,5-bisphosphate 3-kinase catalytic subunit delta isoform (Homo sapiens) (UniProt O00329); test: Inhibition of PI3K-delta (unknown origin) using PIP2 as substrate at 10 nM incubated for 1 hr by Kinase-Glo luminescent kinase assay
T3 sequence (whole entry): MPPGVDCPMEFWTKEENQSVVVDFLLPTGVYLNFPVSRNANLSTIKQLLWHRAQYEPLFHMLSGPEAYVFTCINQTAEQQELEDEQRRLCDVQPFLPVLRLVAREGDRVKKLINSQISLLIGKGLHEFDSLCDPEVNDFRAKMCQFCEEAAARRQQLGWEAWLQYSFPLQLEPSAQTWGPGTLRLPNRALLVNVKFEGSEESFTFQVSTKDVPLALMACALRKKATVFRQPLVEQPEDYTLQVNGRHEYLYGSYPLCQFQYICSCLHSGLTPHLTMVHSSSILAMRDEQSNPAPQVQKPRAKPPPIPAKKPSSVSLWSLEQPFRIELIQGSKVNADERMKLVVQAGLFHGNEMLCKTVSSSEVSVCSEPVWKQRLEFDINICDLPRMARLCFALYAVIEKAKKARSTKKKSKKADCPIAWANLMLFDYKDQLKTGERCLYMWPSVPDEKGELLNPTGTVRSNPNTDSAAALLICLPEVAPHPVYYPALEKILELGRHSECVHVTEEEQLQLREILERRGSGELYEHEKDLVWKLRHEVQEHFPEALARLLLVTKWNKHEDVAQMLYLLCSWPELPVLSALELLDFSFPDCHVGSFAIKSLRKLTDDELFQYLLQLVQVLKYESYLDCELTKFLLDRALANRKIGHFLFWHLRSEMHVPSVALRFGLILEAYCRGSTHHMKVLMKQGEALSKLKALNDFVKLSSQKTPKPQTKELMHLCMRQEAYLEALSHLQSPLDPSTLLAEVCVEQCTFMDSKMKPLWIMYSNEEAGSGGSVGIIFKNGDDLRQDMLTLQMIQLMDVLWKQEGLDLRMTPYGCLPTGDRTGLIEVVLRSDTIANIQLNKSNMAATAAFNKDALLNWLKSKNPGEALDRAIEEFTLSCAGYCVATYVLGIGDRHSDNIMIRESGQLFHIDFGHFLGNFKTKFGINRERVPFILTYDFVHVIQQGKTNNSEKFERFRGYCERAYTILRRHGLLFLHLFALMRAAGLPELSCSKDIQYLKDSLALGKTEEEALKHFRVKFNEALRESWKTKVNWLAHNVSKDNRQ
Method in brief: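 Final PIP2 was 50 µM and ATP 25 µM; PI3Kδ was 1.65 nM. Reactions ran 1 h at room temperature, then Kinase-Glo was added for 15 min before reading luminescence. Percent inhibition was derived from RLU. Dose-response used ten 3-fold dilutions (top 100 or 500 nM) in duplicate.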

[13] = target: T1, Phosphatidylinositol 4,5-bisphosphate 3-kinase catalytic subunit beta isoform; test: Inhibition of PI3K-beta (unknown origin) at 10 nM after 40 mins by ADP-Glo luminescent kinase assay; method in brief: as §2
Target sequence in this assay (P42338 whole entry, looked up, canonical isoform): as the sequence (P42338 whole entry, canonical isoform) above

[14] = target: T2, Phosphatidylinositol 4,5-bisphosphate 3-kinase catalytic subunit gamma isoform; test: Inhibition of PI3K-gamma (unknown origin) at 10 nM after 40 mins by ADP-Glo luminescent kinase assay; method in brief: as §2
Target sequence in this assay (P48736 whole entry, looked up, canonical isoform): as the sequence (P48736 whole entry, canonical isoform) above

| SMILES | Activity [1] [%] | IC50 [2] [µM] | half-life [3] [min] | IC50 [4] [µM] | IC50 [5] [µM] | IC50 [6] [µM] | IC50 [7] [µM] | IC50 [8] [µM] | IC50 [9] [µM] | IC50 [10] [µM] | IC50 [11] [µM] | inhibition [12] [%] | inhibition [13] [%] | inhibition [14] [%] |
| --- | --- | --- | --- | --- | --- | --- | --- | --- | --- | --- | --- | --- | --- | --- |
| CNC(=O)c1cc(Oc2ccc(NC(=O)Nc3ccc(Cl)c(C(F)(F)F)c3)cc2)ccn1 [SORAFENIB] | 44 | – | – | – | – | – | – | – | – | – | – | – | – | – |
| CCOC(=O)N1CCN(CC#Cc2ccnc3ccc(-c4cnc(OC)c(NS(=O)(=O)c5ccc(F)cc5F)c4)cc23)CC1 | – | 0.0099 | 46.5 | 0.11 | 1.39 | 3.81 | 0.48 | 0.0055 | 0.019 | 0.023 | 0.004 | 20.7 | 30 | 82 |
| COc1ncc(-c2ccc3nccc(C#CCN4CCOCC4)c3c2)cc1NS(=O)(=O)c1ccc(F)cc1F | – | – | 36.9 | 0.24 | 0.51 | 1.99 | 0.04 | 0.0021 | – | – | – | 35 | 70 | 96 |
| COc1ncc(-c2ccc3nccc(-c4ccnnc4)c3c2)cc1NS(=O)(=O)c1ccc(F)cc1F [OMIPALISIB] | – | – | – | 0.6 | 0.01 | 0.13 | 0.01 | – | – | – | 0.0006 | – | – | – |
| COc1ncc(-c2ccc3nccc(C#CCN4CCCCC4C)c3c2)cc1NS(=O)(=O)c1ccc(F)cc1F (centres undefined) | – | – | – | 1.35 | 4.52 | 4.73 | 1.14 | 0.061 | – | – | – | 4.6 | 11 | 59 |
| COc1ncc(-c2ccc3nccc(C#CCN(C4CCCCC4)C4CCCCC4)c3c2)cc1NS(=O)(=O)c1ccc(F)cc1F | – | – | – | 12 | 11.7 | 27.7 | 6.1 | > 0.1 | – | – | – | 3.2 | 13 | 10 |
| COc1ncc(-c2ccc3nccc(C#CCN4CCCCC4)c3c2)cc1NS(=O)(=O)c1ccc(F)cc1F | – | – | – | 1.81 | 3.61 | 10.3 | 2.3 | 0.037 | – | – | – | 3 | 1.4 | 55 |
| COc1ncc(-c2ccc3nccc(C#CCN(C)C)c3c2)cc1NS(=O)(=O)c1ccc(F)cc1 | – | – | – | 0.97 | 1.34 | 2.08 | 1.16 | 0.032 | – | – | – | 10 | 17 | 70 |
| COc1ncc(-c2ccc3nccc(C#CCN(C)CCO)c3c2)cc1NS(=O)(=O)c1ccc(F)cc1F | – | – | 28.4 | 1.01 | 1.15 | 2.8 | 0.08 | 0.0039 | – | – | – | 16 | 57 | 90 |
| CCN(CC)CC#Cc1ccnc2ccc(-c3cnc(OC)c(NS(=O)(=O)c4ccc(F)cc4F)c3)cc12 | – | – | – | 2.43 | 2.27 | 2.68 | 0.3 | 0.033 | – | – | – | 1.2 | 21 | 68 |
| COc1ncc(-c2ccc3nccc(C#CCN4CCC(C)CC4)c3c2)cc1NS(=O)(=O)c1ccc(F)cc1F | – | – | – | 2.9 | 4.02 | 7.99 | 1.55 | 0.07 | – | – | – | 7.7 | 5.8 | 49 |
| COc1ncc(-c2ccc3nccc(C#CCN(C)C)c3c2)cc1NS(=O)(=O)c1ccc(F)cc1F | – | – | 18.8 | 0.11 | 1.08 | 1.67 | 0.23 | 0.0037 | – | – | – | 6.1 | 41 | 81 |
